Shown are actives, neighbours in structure and some others; about 2.2% of the full set was active somewhere.
b-catenin transl – alters nuclear translocation of beta-catenin in HeLa cells | immunofluorescence imaging | AID 1665 | nuclear translocation activity, % at 5 µM | 0.3% of 190,000 active;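 active means nuclear translocation activity above 50% at 5 µM, with a well cell count of 50 or more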;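 further: per-cell ratio of nuclear to cytoplasmic median beta-catenin stain intensity; plate controls were DMSO negative control for no effect and GSK-3 inhibitor IX positive control for full effect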
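Test system: human HeLa cells, native beta-catenin. Compound dosing: 5 µM primary single dose, 0.1% DMSO, 0.02–20 µM confirmation series. Incubation: compound exposure 24 h at 37°C. Detection: beta-catenin immunostaining with DAPI counterstain, 20x imaging, 6 fields/well. Read-out basis: Nuclear/cytoplasmic beta-catenin signal ratio, % activation.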
MT stabilizer – microtubule stabilization, imaging screen; HeLa tubulin immunostaining HCS, 24 h; share of cells brighter than vehicle mean+2SD; % tubulin-high responders, % at 10 µM; 0.83% of 200,000 active; AID 2205;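 active means plate Z-score above 3 for both tubulin-high and condensed-nucleus cell shares, with cell loss under 80%, at 10 µM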;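 further: anti alpha tubulin signal scored within the nucleus-defined area of each cell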
Ba/F3 V617F tox – loss of viability in JAK2V617F-driven Ba/F3 cells. Ba/F3 EpoR-JAK2V617F viability, ATP luminescence. inhibition, % at 5.6 µM. 1.1% of 220,000 active. AID 1446;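 active means inhibition above the campaign mean plus 3 SD over all tested compounds, cut at about 24% in these data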;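 further: cytokine-independent growth of Ba/F3 cells driven by EpoR plus mutant JAK2; 0% = DMSO-treated cells and 100% = JAK inhibitor I control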
APP transl inh – APP translation inhibition; 0.82% of 190,000 active; SH-SY5Y APP 5'UTR-luciferase reporter, luminescence; AID 1285; inhibition, % at 2 µM;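 active means inhibition above a set limit, derived from the sample mean plus 3 SD, cut at about 45% in these data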
BaF3 parental – counter-screen for JAK2V617F inhibitors: parental Ba/F3 viability inhibitors; 1.1% of 220,000 active; inhibition, % at 5.6 µM; CellTiter-Glo ATP luminescence;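 active means inhibition above a per-campaign cutoff, the mean inhibition of all tested compounds plus 3 SD, cut at about 27% in these data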;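 further: 0% = DMSO wells and 100% = JAK Inhibitor I control wells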
IEC-6 cytotox – kills IEC-6 intestinal cells in KLF5 counter-screen; IEC-6 cytotoxicity, luminescence viability; inhibition, % at 5 µM; 0.78% of 290,000 active; AID 1825;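 further: 0% = plate median of test compound wells and 100% = cytotoxic reference compound wells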
IEC-6 tox confirm – IEC-6 cytotoxicity, confirmation assay. 63% of 1,900 active. inhibition, % at 5 µM. IEC-6 rat intestinal epithelial viability, luminescence. AID 1907. shares compounds with IEC-6 cytotox;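 further: 0% = vehicle and 100% = reference cytotoxic drug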
* hit, by the source's call; x = no result given. Unless noted, no stated cut-off is given here; in the data, active means inhibition above about 22%; inactive means the rest.

SMILES	b-catenin transl	MT stabilizer	Ba/F3 V617F tox	APP transl inh	BaF3 parental	IEC-6 cytotox	IEC-6 tox confirm
CC(=O)c1cccc(NC(=O)C(C)N2CCc3ccccc3C2)c1 (stereo not given)	0.2	x	-0.3	x	-0.7	-1.8	x
COC(=O)c1[nH]c2c(c1C)C(=O)CC(c1cccc(OC)c1)C2 (stereo not given)	x	x	x	x	x	86.2*	61.5*
CCCN1CCC(NCc2cn(C)nc2-c2ccc(Oc3ccccc3)cc2)CC1	1.2	x	52.5*	x	67.5*	35.9*	43.0*
O=c1c(Cl)c(Cl)cnn1-c1ccccc1	7.5	3.8	-1.1	96.0*	-7.9	94.8*	30.8*
COc1ccccc1CNS(=O)(=O)c1ccc(-c2cnc(C3CC3)o2)cc1	x	x	x	x	x	69.2*	53.7*
COc1ccc(/C=C2\CCc3ccccc3C2=O)cc1O	x	x	x	x	x	27.9*	3.2
Cc1cccc2cc(C#N)c(SCC(=O)N3CC(=O)Nc4ccccc43)nc12	28.3	16.0	85.2*	96.2*	88.7*	92.9*	73.6*
CCC(=O)N1CCN(c2ccc(NC(=O)c3ccco3)cc2Cl)CC1	x	x	x	x	x	1.8	x
CCOc1ccc2nc(NCCCO)[nH]c2c1	-0.6	1.8	3.2	-10.7	2.9	4.6	x
O=C(CCn1c(=O)oc2cc(Cl)ccc21)Nc1ccc(O)cc1	x	x	x	x	x	-6.0	x
O=C(OCc1cc(Cl)ccc1OC(F)F)c1ccc([N+](=O)[O-])o1	x	x	x	x	x	16.0	x
Cc1cc(C(=O)COC(=O)Cc2n[nH]c(=O)c3ccccc23)c(C)n1-c1ccc2c(c1)OCO2	0.3	1.5	-4.1	-0.5	-0.1	-4.2	x
COc1ccc(NS(=O)(=O)c2ccc(-c3cnc(C4CC4)o3)cc2)cc1OC	x	x	x	x	x	50.4*	39.5*
O=C1CN(C(=O)c2cccc(Br)c2)c2ccccc2N1	x	x	x	x	x	37.7*	10.5
CN(C)c1cc(Nc2ccc(O)cc2)c([N+](=O)[O-])c2nonc12	-1.8	x	-0.8	x	-3.1	3.2	x
Cc1ccc(-c2nnn3c2nc(NCCc2ccc(S(N)(=O)=O)cc2)c2ccccc23)cc1	-6.0	2.7	3.0	3.8	6.8	54.7*	4.3
COc1cc(-c2nnc3n2N=C(c2ccccc2)CS3)cc(OC)c1OC	92.9*	45.9*	73.8*	93.9*	81.2*	76.7*	67.3*
Cc1ccc(-c2nc(CS(=O)CC(=O)NCCN3CCCCC3C)c(C)o2)cc1 (stereo not given)	x	x	x	x	x	-2.0	x
Cn1c2c(c(=O)n(C)c1=O)C(C(F)(F)F)(C(F)(F)F)N=C(c1ccc(Cl)cc1)N2	2.0	1.5	95.0*	51.4*	86.4*	37.1*	91.5*
O=C(Nc1c2c(nn1-c1ccccc1)CS(=O)C2)c1ccc2c(c1)OCO2 (stereo not given)	x	x	x	x	x	-1.0	x
CC(C)c1ccccc1NCC(=O)N1CCN(Cc2ccccc2)CC1	x	x	x	x	x	3.6	x
O=C(/C=C/c1ccccc1)c1ccc2c(c1)OCCCCO2	0.5	2.1	0.3	-147.0	-0.2	1.3	x
O=C(Nc1cc(=O)[nH]c(=O)[nH]1)c1cc(Cl)ccc1Cl	x	x	x	x	x	45.0*	13.6
COc1ccc(C2C(C(=O)Nc3cc(OC)c(OC)c(OC)c3)c3ccccc3C(=O)N2C)cc1 (stereo not given)	72.8*	20.8	41.4*	69.0*	61.0*	58.9*	59.9*
CC(C)c1nnc(NC(=O)c2nc(S(=O)(=O)Cc3ccc(F)cc3)ncc2Cl)s1	x	x	x	x	x	19.0	x
SMILES	b-catenin transl	MT stabilizer	Ba/F3 V617F tox	APP transl inh	BaF3 parental	IEC-6 cytotox	IEC-6 tox confirm
CC1OC(OC2C(CO)OC(OC3C(CO)OC(O)C(O)C3O)C(O)C2O)C(O)C(O)C1N[C@@H]1C=C(CO)[C@@H](O)C(O)[C@H]1O (stereo not given in full)	x	x	x	x	x	-8.0	x
COc1ccc(C2=Nn3c(nnc3-c3ccccc3OC)SC2)cc1OC	58.0*	16.5*	93.4*	95.8*	88.7*	91.8*	72.2*
C/C(=N\NC(=O)c1cccc(F)c1)c1ccc(Br)s1	22.2	34.1*	6.7	-2.8	14.2	24.1*	31.8*
O=[N+]([O-])c1ccc(Oc2cccc3cccnc23)c([N+](=O)[O-])c1	3.2	7.2	-0.7	-7.9	7.0	7.7	x
COc1ccc2c(c1)c(=O)oc1c(C)c(OC(C)C(=O)N[C@@H](Cc3c[nH]c4ccc(O)cc34)C(=O)O)ccc12 (stereo not given in full)	x	x	x	x	x	-0.6	x
CC(C)[C@H](NC(=O)[C@@H]1Cc2c([nH]c3ccccc23)C2c3ccccc3C(=O)N21)C(=O)NCC1CCCO1 (stereo not given in full)	x	x	x	x	x	-0.4	x
O=C(N/N=C/c1cccs1)c1n[nH]c2c1CCCC2	0.2	x	2.2	x	1.6	8.3	x
CCc1ccc(S(=O)(=O)Nc2cc(SCC(=O)O)c(O)c3ccccc23)cc1	1.4	3.5	-2.5	5.8	5.7	5.1	x
CC1=Nc2cc(C(=O)NCC3CCCO3)ccc2Sc2ccc(C)cc21 (stereo not given)	x	x	x	x	x	79.0*	52.6*
COc1cccc(CNC(=O)c2ccc(CS(=O)c3ccccc3)o2)c1 (stereo not given)	x	x	x	x	x	2.1	x
CCn1nnnc1SCC(=O)NC1Cc2ccccc2C1	-0.7	x	-3.6	x	-0.5	2.5	x
COC(=O)CN1C(=O)COc2ccc(S(=O)(=O)NCc3ccccc3)cc21	x	x	x	x	x	-7.1	x
CCCCc1nc2ccc(S(=O)(=O)O)cc2[nH]1	-0.7	x	-0.5	x	-0.4	0.2	x
CC1Sc2ccc(S(=O)(=O)CCC(=O)N(C)Cc3ccccc3)cc2NC1=O (stereo not given)	x	x	x	x	x	8.5	x
O=C(COc1ccc(Cl)cc1Cl)N/N=C/c1ccc(OC2OC(CO)C(O)C(O)C2O)cc1 (stereo not given)	0.6	x	-0.6	x	-0.6	-3.6	x
Cc1nc(NC(=O)c2ccccc2)sc1-c1csc(NCc2ccccc2)n1	-0.8	1.2	3.1	x	7.6	11.4	x
Cc1ccccc1OCC(=O)N1CCN(C(=O)COc2ccccc2C)CC1	x	x	x	x	x	2.6	x
O=S(=O)(Nc1ccc(F)cc1Cl)c1ccc(-c2cnc(C3CC3)o2)cc1	x	x	x	x	x	81.8*	52.0*
Cc1cc(C(=O)COC(=O)c2ccccc2Br)c(C)n1CC1CCCO1 (stereo not given)	-0.8	x	3.7	x	-13.8	3.2	x
O=C(NCCCN1CCOCC1)c1cccnc1	-0.7	5.9	-5.3	9.8	1.0	-0.8	x
COc1ccc(N(C(=O)c2cccnc2)S(=O)(=O)c2ccc(F)cc2)cc1	x	x	x	x	x	4.3	x
Cc1nnc(N/N=C/c2ccccc2O)n1N	-0.4	7.1	4.3	13.8	-0.4	101.6*	4.0
Cc1c(Cl)cccc1NC(=O)C1COc2ccccc2O1 (stereo not given)	x	x	x	x	x	-2.2	x
Cc1cc(NC(=O)CSc2nnc(-c3ccccc3)o2)no1	-5.1	2.7	3.7	-23.8	3.8	29.1*	3.8
Oc1ccc(Br)cc1CNc1cccc2cccnc12	x	x	x	x	x	44.5*	-0.1
SMILES	b-catenin transl	MT stabilizer	Ba/F3 V617F tox	APP transl inh	BaF3 parental	IEC-6 cytotox	IEC-6 tox confirm
CCOc1ccccc1C1CC(=O)Nc2cc(C)c(C)cc21 (stereo not given)	x	x	x	x	x	41.8*	26.2*
O=C(CSc1ccc(-c2ccc(F)cc2)nn1)NC1CCCCC1	x	x	x	x	x	1.3	x
Cc1cc(C)c(C(=O)CSc2nc3ccccc3c(=O)[nH]2)cc1C	3.2	2.1	-1.8	4.1	7.4	71.0*	51.6*
Cc1ccc(NC(=O)Cn2c(=O)cnc3ccccc32)cc1S(=O)(=O)N(C)C	6.4	1.8	4.6	-3.1	3.5	25.4*	3.1
CCOC(=O)Nc1c(Cl)n(C)c(=O)n(C)c1=O	-1.0	x	-3.7	x	-2.1	-2.5	x
Cc1ccc(Oc2ccc(OCC(=O)NC3CCS(=O)(=O)C3)cc2)cc1 (stereo not given)	x	x	x	x	x	3.8	x
Nc1nonc1-c1nc2ccccc2n1Cc1ccc(Cl)cc1	1.1	5.5	-2.0	-3.6	4.6	1.6	x

Bioassay records from PubChem.
